Bioassay records as filed in PubChem.
Not all results are given here.
Apaf-1 act – activators of human Apaf-1 apoptosome. Apaf-1 apoptosome caspase-3 activation, DEVD-Rh110 fluorescence; hits give low values. actives 0.31% (n = 330,000). activity change, negative = activation, % at 20 µM. O14727;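 active = activity change at or below -40% at 20 µM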
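System: Reconstituted apoptosome of Apaf-1, cytochrome c, caspase-9, procaspase-3 | Reagent: dATP, cytochrome c, and (Z-DEVD)2-Rh110 caspase-3 substrate | Times: 30 min compound preincubation and 50 min reaction, both room temperature | Detection: Caspase-3-released Rh110 fluorescence, 540 nm emission, 480 nm excitation | Measure: Caspase-3 activity via Apaf-1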
Rh110 act interf – interferes with Rh110 fluorescence, flagging false Apaf-1 activators; shares compounds with Apaf-1 act; Rh110 fluorescence interference, quenched caspase reaction, Ex480/Em540; fluorescence interference (activity change), % at 20 µM, hits read low; 980 tested, under 10 active;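 active = mean activity change at or below -40% when tested at 20 µM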
Apaf-1 act conf – confirmation of human Apaf-1 activators. shares compounds with Apaf-1 act. reconstituted apoptosome caspase-3 activity, DEVD-Rh110 fluorescence; hits give low values. activity change, negative = activation, % at 20 µM. actives 5% (n = 980). AID 504617;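 active = mean activity change at or below -40%, meaning activation of 40% or more, at 20 µM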
Fluor interf act – Apaf-1 activator counter-screen fluorescence artifact. shares compounds with Apaf-1 act. fluorescence interference counterscreen, Apaf-1 activator assay. EC50, µM. 55 tested, under 10 active. AID 588592; call rule not given here
An asterisk follows results filed as active.

What do the screens show for `O=C1NC2=C(CCc3ccccc32)C(c2ccc(Br)cc2)N1` (centres undefined)?
Apaf-1 act: 69

Results for COc1ccc(C(C(=O)NC2CCCC2)N(Cc2ccc(F)cc2)C(=O)c2ccn[nH]2)cc1OC (centres undefined) ?
Apaf-1 act: -105*; Rh110 act interf: -5; Apaf-1 act conf: 10

How did CCOCCCNC1=C(Cl)C(=O)c2ccccc2C1=O do in these assays?
Apaf-1 act: 48

How did S=c1nc(-c2ccc(Cl)cc2)[nH][nH]1 do in these assays?
Apaf-1 act: -396*; Rh110 act interf: 8; Apaf-1 act conf: 14

What do the screens show for `Cc1cc(C)nc(NC(=O)CSc2nc3ccccc3o2)n1`?
Apaf-1 act: -71*; Rh110 act interf: 0; Apaf-1 act conf: 13

How did CCN1C(=NCCc2ccc(Br)cc2)N[C@@H](c2ccccc2)[C@H](C(=O)OC)[C@H]1C do in these assays?
Apaf-1 act: 45

How did CCOc1ccccc1NC(=O)c1ccc(Cl)c(NC(=O)CC(c2ccccc2)c2ccccc2)c1 do in these assays?
Apaf-1 act: -55*; Rh110 act interf: 6; Apaf-1 act conf: 14

Results for COc1cccc(-c2sc3ccc(OC)cc3c2-c2ccc(OCCN(C)C)cc2)c1 ?
Apaf-1 act: 75

How did COc1ccc(CCn2c(N)c(C#N)c3nc4ccccc4nc32)cc1OC do in these assays?
Apaf-1 act: 60

Results for CCN(Cc1ccccc1)C(=O)C1CCC(CNc2c(N3CCOCC3)c(=O)c2=O)CC1 (centres undefined) ?
Apaf-1 act: -410*; Rh110 act interf: 10; Apaf-1 act conf: 1

Results for Cn1c(NC(=O)c2ccc(Cl)s2)cc(=O)n(C)c1=O ?
Apaf-1 act: 66

What do the screens show for `C#CCOCCOCCOCCNc1nc(N2CCN(C(=O)[C@H](CCCCN)n3cc([C@@H](N)C(C)CC)nn3)CC2)nc(N2CCN(C(=O)[C@H](Cc3cc4ccccc4[nH]3)n3cc([C@@H](N)C(C)CC)nn3)CC2)n1` (some centres undefined)?
Apaf-1 act: 53

How did O=C(NCCCO)Nc1ccc2nc(-c3ccco3)c(-c3ccco3)nc2c1 do in these assays?
Apaf-1 act: 57

What do the screens show for `CCCN[C@H]1CCc2nc(N)sc2C1`?
Apaf-1 act: -2

Results for Cc1cc(Cl)ccc1NC(=O)c1ccc2c(c1)CCN2S(C)(=O)=O ?
Apaf-1 act: -170*; Rh110 act interf: -5; Apaf-1 act conf: 21

What do the screens show for `COCCCNC(=O)c1ccc2c3c(onc13)-c1ccccc1C2=O`?
Apaf-1 act: 80

Results for CCN1CCN(c2ccc(NC(=O)CCc3c(C)nc4c(-c5ccccc5)c(C)nn4c3C)cc2)CC1 ?
Apaf-1 act: 48

What do the screens show for `COc1cccc(NC(=O)c2cc(C(=O)Nc3cccc(OC)c3)n(C)n2)c1`?
Apaf-1 act: 41

Results for CN(CCCN1c2ccccc2CCc2ccccc21)CC(=O)c1ccc(Cl)cc1 ?
Apaf-1 act: 44

What do the screens show for `NC(=O)[C@H](Cc1cc2ccccc2s1)NC(=O)[C@@H]1CC2(CC(c3cccc(NC(=O)[C@@H]4CCC(=O)N4)c3)=NO2)CN1C(=O)/C=C/c1c(F)cccc1Cl` (some centres undefined)?
Apaf-1 act: 47

What do the screens show for `COc1cc(/C=C/C(=O)OCC(=O)Nc2cc(C)c(C)cc2[N+](=O)[O-])ccc1O`?
Apaf-1 act: -71*; Rh110 act interf: -3; Apaf-1 act conf: -27

What do the screens show for `NC(=O)CSc1nc2c(sc3ccccc32)c(=O)n1CCCN1CCOCC1`?
Apaf-1 act: -236*; Rh110 act interf: 4; Apaf-1 act conf: 7

How did Cc1ccccc1C(=O)c1cccn1CC(=O)NCc1ccc(Cl)cc1 do in these assays?
Apaf-1 act: -92*; Rh110 act interf: 7; Apaf-1 act conf: 16

Results for N#Cc1c(N)n(CCNC(=O)c2cccs2)c2nc3ccccc3nc12 ?
Apaf-1 act: 90

Results for C#CCOCCOCCOCCNc1nc(N2CCN(C(=O)CCCCCCCCCCNC(=O)Cn3cc(CCCCCN)nn3)CC2)nc(N2CCN(C(=O)CCCCCCCCCCNC(=O)[C@@H](CCC(=O)O)n3cc(CCCCCN)nn3)CC2)n1 ?
Apaf-1 act: 59

How did O=C(c1ccc(S(=O)(=O)N2CCCC2)cc1)N(c1ccc(F)cc1)C1C=CS(=O)(=O)C1 (centres undefined) do in these assays?
Apaf-1 act: -314*; Rh110 act interf: 3; Apaf-1 act conf: 11

What do the screens show for `N#Cc1nc(-c2ccco2)oc1N1CCc2ccccc2C1`?
Apaf-1 act: 52

What do the screens show for `CCC1CCc2sc(C(=O)NCC(c3ccc(OC)cc3)N3CCCC3)cc2C1` (centres undefined)?
Apaf-1 act: 46

How did Cc1ccc(C)c2[nH]c(=O)c(C(c3nnnn3Cc3ccccc3)N3CCc4ccccc4C3)cc12 (centres undefined) do in these assays?
Apaf-1 act: 67

How did COC(=O)c1ccccc1S(=O)(=O)N1CCC(C(=O)N2CCC2)CC1 do in these assays?
Apaf-1 act: 55

Results for Cc1cc(C)c2sc(N(CCN(C)C)C(=O)CCS(=O)(=O)c3ccccc3)nc2c1 ?
Apaf-1 act: 53

What do the screens show for `COc1ccc(/C=C2/C(=O)N(c3ccccc3)N=C2C)cc1OC`?
Apaf-1 act: 96

Results for O=C(N/N=C\c1ccc(-c2ccccc2[N+](=O)[O-])o1)C1COc2cc3ccccc3cc2O1 (centres undefined) ?
Apaf-1 act: 81

How did N#Cc1c(N)n(CCNC(=O)c2ccc(Cl)cc2)c2nc3ccccc3nc12 do in these assays?
Apaf-1 act: 67

Results for COc1ccc(CCN(C)C(=O)C2CC(=O)N(Cc3ccc(C)cc3)C2)cc1OC (centres undefined) ?
Apaf-1 act: 56

How did CCc1cc2c(NCc3ccco3)ncnc2s1 do in these assays?
Apaf-1 act: -110*; Rh110 act interf: 0; Apaf-1 act conf: 2

How did C=CCNc1oc(-c2ccc(OCC)cc2)nc1C#N do in these assays?
Apaf-1 act: -52*; Rh110 act interf: 12; Apaf-1 act conf: 15

What do the screens show for `CN(C)c1ccnc2c[cH-]cc12.[Fe].c1ccc(-[c-]2[c-](-c3ccccc3)[c-](-c3ccccc3)[c-](-c3ccccc3)[c-]2-c2ccccc2)cc1` (centres undefined)?
Apaf-1 act: 47

Results for CC(C)(C)OC(=O)[C@H](CCCCN)NC(=O)c1[nH]cnc1C(=O)N[C@@H](Cc1ccccc1)C(=O)OCc1ccccc1 ?
Apaf-1 act: 65

What do the screens show for `CCCCc1ccc(NC(=O)c2ccc(NS(C)(=O)=O)cc2)cc1`?
Apaf-1 act: -102*; Rh110 act interf: 3; Apaf-1 act conf: 13

What do the screens show for `Cc1ccc(NC(=O)CCC(=O)OCc2ccc(Br)cc2)cc1`?
Apaf-1 act: -46*; Rh110 act interf: -17; Apaf-1 act conf: 9

How did CC(=O)OC1=C(O)C(=O)c2ccccc2C1=O do in these assays?
Apaf-1 act: 59

Results for Oc1ccc(Br)cc1-c1nc2cnccn2c1NC1CCCC1 ?
Apaf-1 act: -566*; Rh110 act interf: 6; Apaf-1 act conf: 12
